Experimental data collected from several papers.
Protocols differ between the studies behind these lines.
Effect on: cell growth or viability

SMILES	cell line	technique	time	quantity	value
COC(=O)[C@]1(O)C[C@@H](O)[C@@H](O)[C@H](OC(=O)/C=C/c2ccc(O)c(O)c2)C1	HCT-116	WST-1	–	IC50	30.8 µM
O=c1[nH]cc(F)c(=O)[nH]1	AGS	crystal violet	72 h	CC50	769 µM
COc1cc2c(OC)nc3c4cc5c(cc4cc(OCCN4CCC(N6CCCCC6)CC4)c3c2cc1OC)OCO5	HCT-116	MTT	–	GI50	11 µM
COC(=O)c1c(C)ncn1CC(c1c[nH]c2cc(Br)ccc12)c1c[nH]c2cc(Br)ccc12	DH82	MTS	24 h	CC50	> 20 µM
C/C=C(/C)C(=O)O[C@@H]1[C@H](OC(C)=O)c2c(ccc3ccc(=O)oc23)OC1(C)C	HCT-116	WST-1	–	IC50	55.8 µM
CCc1ncn(CC(c2c[nH]c3ccc(C)cc23)c2c[nH]c3ccc(C)cc23)c1C(=O)OC	DH82	MTS	24 h	CC50	> 20 µM
CC(=O)OC1c2c(ccc3ccc(=O)oc23)OC(C)(C)C1OC(=O)C(C)(O)C(C)O (centres unmarked)	HCT-116	WST-1	–	IC50	16.1 µM
COc1cc2c(OC)nc3c4cc5c(cc4cc(OC(C)=O)c3c2cc1OC)OCO5	HCT-116	MTT	–	GI50	1.3 µM
CCOC(=O)c1c(C)ncn1CC(c1cn(C)c2ccc([N+](=O)[O-])cc12)c1cn(C)c2ccc([N+](=O)[O-])cc12	DH82	MTS	24 h	CC50	> 20 µM
COc1ccc(S(=O)(=O)ON=C2C=C(C)C(=O)C(C)=C2)cc1	HCT-116	–	–	CC50	7.4 µM
CC[C@H](C)C(=O)O[C@H]1C[C@H](O)C=C2C=C[C@H](C)[C@H](CC[C@@H](O)C[C@@H](O)CC(=O)O)[C@H]21	HCT-116	SRB	72 h	IC50	3.52 µM
